Experimental findings from ChEMBL document CHEMBL1153223, “One pot synthesis and SAR of some novel 3-substituted 5,6-diphenyl-1,2,4-triazines as antifungal agents” (2010) are described below.

Molecules are shown by their SMILES. ≈ marks a conversion by molar mass, not a printed value. Calls of active or inactive are those of the source. No cut-off for these calls is given here.

Assay [1] has as its system Aspergillus flavus. Put plainly: Antifungal activity against Aspergillus flavus NCIM 539 by standard agar plate method. The format is functional. In short, it runs like this: (§1)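 Read-out was the minimum inhibitory concentration (MIC) on agar plates, with miconazole and fluconazole run as reference antifungal standards.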
In assay [2] the test system is Candida albicans. Nature of the assay: Antifungal activity against Candida albicans NCIM 347 by standard agar plate method. The format is functional. In short, it runs like this:
as §1

The subject of assay [3] is Aspergillus niger. Put plainly: Antifungal activity against Aspergillus niger NCIM 1196 by standard agar plate method. The format is functional. In short, it runs like this: as §1
In assay [4] the test system is Cryptococcus neoformans. Nature of the assay: Antifungal activity against Cryptococcus neoformans NCIM 576 by standard agar plate method. The format is functional. The essentials:
as §1

In assay [5] the test system is Fusarium oxysporum. Nature of the assay: Antifungal activity against Fusarium oxysporum NCIM 1332 by standard agar plate method. The format is functional. The essentials: as §1
The subject of assay [6] is Cryptococcus neoformans. Nature of the assay: Antifungal activity against Cryptococcus neoformans NCIM 576 up to 200 ug/mL by standard agar plate method. The format is functional, organism-based. The essentials: as §1
Assay [7] concerns Aspergillus flavus. Put plainly: Antifungal activity against Aspergillus flavus NCIM 539 up to 200 ug/mL by standard agar plate method. The format is functional, organism-based. The essentials:
as §1

Assay [8] relates to Aspergillus niger. Nature of the assay: Antifungal activity against Aspergillus niger NCIM 1196 up to 200 ug/mL by standard agar plate method. The format is functional, organism-based. In short, it runs like this: as §1
The subject of assay [9] is Fusarium oxysporum. Nature of the assay: Antifungal activity against Fusarium oxysporum NCIM 1332 up to 200 ug/mL by standard agar plate method. The format is functional, organism-based. In short, it runs like this: as §1

The term MIC denotes the lowest concentration found to suppress growth. Regarding `CCN1CCC(n2cc(-c3nnc(-c4ccccc4)c(-c4ccccc4)n3)nn2)CC1`, the MIC amounted to 12.5 µg/mL (≈ 30.4 µM) in assay [1]; 25 µg/mL (≈ 60.8 µM) in [2]; 12.5 µg/mL (≈ 30.4 µM) in assay [3]; 35 µg/mL (≈ 85.1 µM) in [4]; 25 µg/mL (≈ 60.8 µM) in assay [5].

With `CCC(=O)N1CCC(n2cc(-c3nnc(-c4ccccc4)c(-c4ccccc4)n3)nn2)CC1`, the MIC in assay [1] turned out to be 20 µg/mL (≈ 45.5 µM); in [2], 50 µg/mL (≈ 114 µM); in [3], 20 µg/mL (≈ 45.5 µM); in assay [5], 50 µg/mL (≈ 114 µM). For the same compound, the MIC result in [6] was “inactive”.

For `CC(=O)N1CCC(n2cc(-c3nnc(-c4ccccc4)c(-c4ccccc4)n3)nn2)CC1`, the MIC was 20 µg/mL (≈ 47 µM) in [1], 35 µg/mL (≈ 82.3 µM) in assay [2], 20 µg/mL (≈ 47 µM) in assay [3] and 40 µg/mL (≈ 94 µM) in assay [5]. For the same compound, the MIC result in assay [6] is “inactive”.

Turning to `O=C(c1ccccc1)N1CCC(n2cc(-c3nnc(-c4ccccc4)c(-c4ccccc4)n3)nn2)CC1`, the minimum inhibitory concentration (MIC) was 17.5 µg/mL (≈ 35.9 µM) in assay [1]; 30 µg/mL (≈ 61.5 µM) in [2]; 15 µg/mL (≈ 30.8 µM) in assay [3]; 55 µg/mL (≈ 113 µM) in assay [4]; 30 µg/mL (≈ 61.5 µM) in assay [5].

As for `O=C(c1ccc(Cl)cc1)N1CCC(n2cc(-c3nnc(-c4ccccc4)c(-c4ccccc4)n3)nn2)CC1`, the MIC in assay [1] came to 15 µg/mL (≈ 28.7 µM); in assay [2], 25 µg/mL (≈ 47.9 µM); in assay [3], 12.5 µg/mL (≈ 23.9 µM); in assay [4], 30 µg/mL (≈ 57.5 µM); in assay [5], 25 µg/mL (≈ 47.9 µM).

Take `Cc1ccc(S(=O)(=O)N2CCC(n3cc(-c4nnc(-c5ccccc5)c(-c5ccccc5)n4)nn3)CC2)cc1`: the MIC was determined as 35 µg/mL (≈ 65.1 µM) in assay [1]; 90 µg/mL (≈ 167 µM) in assay [2]; 47.5 µg/mL (≈ 88.3 µM) in assay [3]; 150 µg/mL (≈ 279 µM) in assay [4]; 100 µg/mL (≈ 186 µM) in [5].

For `c1ccc(CN2CCC(n3cc(-c4nnc(-c5ccccc5)c(-c5ccccc5)n4)nn3)CC2)cc1`, the MIC entry in assay [7] and in assay [6] was “inactive” throughout. Further, the MIC in assay [2] turned out to be 40 µg/mL (≈ 84.5 µM); in assay [3] it was 95 µg/mL (≈ 201 µM); in assay [5], 60 µg/mL (≈ 127 µM).

Regarding `CS(=O)(=O)N1CCC(n2cc(-c3nnc(-c4ccccc4)c(-c4ccccc4)n3)nn2)CC1`, the minimum inhibitory concentration (MIC) in assay [1] was found to be 30 µg/mL (≈ 65 µM); in assay [2], 50 µg/mL (≈ 108 µM); in assay [5] it was 60 µg/mL (≈ 130 µM). Also, the MIC result in assay [6] and in assay [8] was “inactive” throughout.

With `Clc1ccc(COC(Cn2ccnc2)c2ccc(Cl)cc2Cl)c(Cl)c1` (stereo not given) [MICONAZOLE], the MIC was 12.5 µg/mL (≈ 30 µM) in [1]; 25 µg/mL (≈ 60.1 µM) in assay [2]; 12.5 µg/mL (≈ 30 µM) in [3]; 25 µg/mL (≈ 60.1 µM) in assay [4]; 25 µg/mL (≈ 60.1 µM) in assay [5].

For `CN1CCC(n2cc(-c3nnc(-c4ccccc4)c(-c4ccccc4)n3)nn2)CC1`, the minimal inhibitory concentration (MIC) in [1] was determined as 17.5 µg/mL (≈ 44 µM); in assay [2], 25 µg/mL (≈ 62.9 µM); in assay [3], 12.5 µg/mL (≈ 31.4 µM); in [4] it was 25 µg/mL (≈ 62.9 µM); in [5], 30 µg/mL (≈ 75.5 µM).

Consider `CC(C)(C)OC(=O)N1CCC(n2cc(-c3nnc(-c4ccccc4)c(-c4ccccc4)n3)nn2)CC1`, for which the values for the MIC in [1], in assay [2] and in assay [4] were 55 µg/mL (≈ 114 µM), 70 µg/mL (≈ 145 µM) and 100 µg/mL (≈ 207 µM), respectively. In addition, the MIC result in assay [9] and in assay [8] was “inactive” each time.

For the compound `c1ccc(-c2nnc(-c3cn(C4CCNCC4)nn3)nc2-c2ccccc2)cc1`, the MIC in [1] was found to be 37.5 µg/mL (≈ 97.8 µM); in [2], 30 µg/mL (≈ 78.2 µM); in [3], 42.5 µg/mL (≈ 111 µM); in [4], 45 µg/mL (≈ 117 µM); in assay [5] it was 40 µg/mL (≈ 104 µM).

In the case of `OC(Cn1cncn1)(Cn1cncn1)c1ccc(F)cc1F` [FLUCONAZOLE], the MIC in assay [1] amounted to 5 µg/mL (≈ 16.3 µM); in [2] it was 5 µg/mL (≈ 16.3 µM); in assay [3] it was 10 µg/mL (≈ 32.7 µM); in [4] it was 5 µg/mL (≈ 16.3 µM); in [5], 5 µg/mL (≈ 16.3 µM).

As to `CCCC(=O)N1CCC(n2cc(-c3nnc(-c4ccccc4)c(-c4ccccc4)n3)nn2)CC1`, the minimum inhibitory concentration (MIC) in [1] is 35 µg/mL (≈ 77.2 µM); in assay [2], 62.5 µg/mL (≈ 138 µM); in [3], 40 µg/mL (≈ 88.2 µM); in [4], 75 µg/mL (≈ 165 µM); in assay [5], 65 µg/mL (≈ 143 µM).
